Data on 1 compound can be found in ChEMBL document CHEMBL4038325, “Opioid Receptor Modulators with a Cinnamyl Group” (J Med Chem, 2017).

Active and inactive are the calls of the source. No cut-off for these calls is given here.

The target of data set [1] is Delta-type opioid receptor (Homo sapiens) (UniProt P41143). The data set is described as follows: Agonist activity at recombinant human DOR expressed in HEK293T cells assessed as inhibition of forskolin-stimulated cAMP level at 10 uM preincubated for 15 to 20 mins followed by forskolin addition by GloSensor assay relative to control. The format is functional, cell-based. Conditions: HEK-293T. In short, it runs like this: (§1)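 HEK293T transiently co-transfected (calcium phosphate) with DOR or MOR plus pGloSensor-22F. Cells were loaded with luciferin in HBSS/20 mM HEPES pH 7.4 for 90 min, then given compound in triplicate for 15-20 min at 37°C. Forskolin added (final 10 µM); luminescence read. cAMP signal normalized to forskolin-alone control.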
Sequence of Delta-type opioid receptor (Homo sapiens) (P41143 whole entry): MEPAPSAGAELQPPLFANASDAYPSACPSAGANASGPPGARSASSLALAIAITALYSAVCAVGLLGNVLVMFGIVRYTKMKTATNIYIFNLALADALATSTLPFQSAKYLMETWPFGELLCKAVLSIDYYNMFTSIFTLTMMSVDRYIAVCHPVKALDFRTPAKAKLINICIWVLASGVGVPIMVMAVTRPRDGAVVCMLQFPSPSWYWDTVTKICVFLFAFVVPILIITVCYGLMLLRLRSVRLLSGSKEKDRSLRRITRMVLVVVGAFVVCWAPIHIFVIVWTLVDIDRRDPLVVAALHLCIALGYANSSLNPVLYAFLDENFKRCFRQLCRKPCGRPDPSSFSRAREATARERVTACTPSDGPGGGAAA

Data set [2] deals with Histamine H1 receptor (Homo sapiens) (UniProt P35367). The data set is described as follows: Antagonist activity at histamine H1 receptor (unknown origin) at 10 uM. The essentials: (§2)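 Primary screen, agonist and antagonist modes, each receptor tested separately. Compounds at 10 µM in triplicate; response taken as % inhibition or stimulation relative to control. Compounds giving at least 50% effect were then run over 10 µM to 10 pM to obtain EC50/IC50.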
Sequence of Histamine H1 receptor (Homo sapiens) (P35367 whole entry): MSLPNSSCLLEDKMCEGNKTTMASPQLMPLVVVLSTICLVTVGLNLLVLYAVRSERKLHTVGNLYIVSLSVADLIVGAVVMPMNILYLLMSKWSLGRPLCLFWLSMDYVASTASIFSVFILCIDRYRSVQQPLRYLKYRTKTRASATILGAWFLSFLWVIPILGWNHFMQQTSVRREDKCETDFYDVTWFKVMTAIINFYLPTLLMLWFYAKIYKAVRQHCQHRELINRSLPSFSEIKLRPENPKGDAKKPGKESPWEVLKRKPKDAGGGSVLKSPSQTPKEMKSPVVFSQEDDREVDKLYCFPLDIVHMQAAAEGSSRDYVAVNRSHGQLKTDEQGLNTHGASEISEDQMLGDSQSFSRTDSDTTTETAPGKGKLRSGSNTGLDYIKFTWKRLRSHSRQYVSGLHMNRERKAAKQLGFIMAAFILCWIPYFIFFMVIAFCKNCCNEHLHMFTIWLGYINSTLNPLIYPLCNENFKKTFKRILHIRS

Data set [3] has as its target T1, Mu-type opioid receptor (Homo sapiens, UniProt P35372). In words: Agonist activity at recombinant human MOR expressed in HEK293T cells assessed as inhibition of forskolin-stimulated cAMP level at 10 uM preincubated for 15 to 20 mins followed by forskolin addition by GloSensor assay relative to control. It is filed as functional, cell-based. Conditions: HEK-293T. In short, it runs like this: as §1
(cAMP levels reflect the balance of adenylyl cyclase and phosphodiesterase activity.)

The test system of data set [4] is Mus musculus. In words: Analgesic activity in C57BL/6J mouse assessed as tail withdrawal latency at 10 mg/kg measured after 30 mins in presence of KOR antagonist norBNI by tail flick test. The format is functional, organism-based. The essentials:
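Male C57BL/6J mice (5-6/group) received norBNI 10 mg/kg i.p. 30 min before test compound at 10 mg/kg i.p. Tail withdrawal latency in 52 ± 0.5°C water was measured at the 30 min time point, three readings, by a blinded observer.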

Data set [5] has as its target Delta-type opioid receptor (Homo sapiens) (UniProt P41143). In words: Antagonist activity at recombinant human DOR expressed in HEK293T cells assessed as reduction in DADLE-induced inhibition of forskolin-stimulated cAMP level at 10 uM preincubated for 15 to 20 mins followed by DADLE and forskolin addition by GloSensor assay relative to control. Conditions: HEK-293T. It is filed as functional, cell-based. In short, it runs like this:
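HEK293T transiently expressing DOR plus GloSensor-22F were given compound in triplicate for 15-20 min at 37°C. DADLE (1 µM) was then added, followed by forskolin (10 µM); luminescence read. Signal normalized to % control (agonist + forskolin).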

Data set [6] concerns the target Histamine H1 receptor (Homo sapiens) (UniProt P35367). In words: Agonist activity at histamine H1 receptor (unknown origin) at 10 uM. The essentials: as §2
Data set [7] has as its target T2, D(2) dopamine receptor (Homo sapiens, UniProt P14416). The data set is described as follows: Agonist activity at dopamine D2 receptor (unknown origin) at 10 uM. The essentials: as §2
The target of data set [8] is T2, D(2) dopamine receptor. The data set is described as follows: Antagonist activity at dopamine D2 receptor (unknown origin) at 10 uM. In short, it runs like this:
as §2

Data set [9] deals with Kappa-type opioid receptor (Homo sapiens, UniProt P41145). The data set is described as follows: Agonist activity at recombinant human KOR expressed in HEK293T cells assessed as inhibition of forskolin-stimulated cAMP level preincubated for 15 to 20 mins followed by forskolin addition by GloSensor assay. It is filed as functional, cell-based, HEK-293T. The essentials: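 HEK293T transiently transfected with hKOR plus GloSensor-22F plasmid. Compounds (10 µM to 10 pM, triplicate) added for 15-20 min at 37°C, then forskolin added (final 10 µM). Luminescence of live cells normalized to % forskolin-alone control. IC50 from non-linear regression; two independent experiments.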
Sequence of Kappa-type opioid receptor (P41145 whole entry): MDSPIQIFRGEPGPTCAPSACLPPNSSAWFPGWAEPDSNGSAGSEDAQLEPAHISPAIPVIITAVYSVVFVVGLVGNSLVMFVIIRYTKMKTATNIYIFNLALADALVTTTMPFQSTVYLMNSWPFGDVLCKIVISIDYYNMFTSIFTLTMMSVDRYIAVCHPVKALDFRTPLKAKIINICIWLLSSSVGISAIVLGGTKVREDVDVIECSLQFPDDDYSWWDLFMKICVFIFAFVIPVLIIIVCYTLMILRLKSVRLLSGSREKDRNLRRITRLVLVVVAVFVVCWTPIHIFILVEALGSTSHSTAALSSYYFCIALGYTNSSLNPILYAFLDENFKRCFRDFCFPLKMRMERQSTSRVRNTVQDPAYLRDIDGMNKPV

The test system of data set [10] is Mus musculus. In words: Analgesic activity in C57BL/6J mouse assessed as tail withdrawal latency at 10 mg/kg by tail flick test. It is filed as functional, organism-based. In short, it runs like this: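 Male C57BL/6J mice, 6-8 weeks, 22-25 g; 5-6 per group. Dosed 10 mg/kg i.p. Distal third of tail immersed in 52 ± 0.5°C water; latency recorded three times per time point by a blinded observer. Latency expressed as % of baseline taken 15 min before dosing, followed over time; area under curve also calculated.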

Data set [11] has as its target T1, Mu-type opioid receptor. Conditions: HEK-293T, at 10 µM.

T2 sequence (P14416 whole entry): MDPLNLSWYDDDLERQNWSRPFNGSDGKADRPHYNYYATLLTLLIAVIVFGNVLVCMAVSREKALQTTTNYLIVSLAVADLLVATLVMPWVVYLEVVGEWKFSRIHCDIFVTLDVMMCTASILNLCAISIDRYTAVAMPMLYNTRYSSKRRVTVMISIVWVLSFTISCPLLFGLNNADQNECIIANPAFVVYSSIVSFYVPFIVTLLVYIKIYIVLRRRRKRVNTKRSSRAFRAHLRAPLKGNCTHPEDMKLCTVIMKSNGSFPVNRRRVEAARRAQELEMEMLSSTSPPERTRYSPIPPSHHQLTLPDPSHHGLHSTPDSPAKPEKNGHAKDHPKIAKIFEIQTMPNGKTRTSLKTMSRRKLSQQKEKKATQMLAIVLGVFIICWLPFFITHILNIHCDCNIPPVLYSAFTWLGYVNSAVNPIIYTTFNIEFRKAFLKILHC
T1 sequence (P35372 whole entry): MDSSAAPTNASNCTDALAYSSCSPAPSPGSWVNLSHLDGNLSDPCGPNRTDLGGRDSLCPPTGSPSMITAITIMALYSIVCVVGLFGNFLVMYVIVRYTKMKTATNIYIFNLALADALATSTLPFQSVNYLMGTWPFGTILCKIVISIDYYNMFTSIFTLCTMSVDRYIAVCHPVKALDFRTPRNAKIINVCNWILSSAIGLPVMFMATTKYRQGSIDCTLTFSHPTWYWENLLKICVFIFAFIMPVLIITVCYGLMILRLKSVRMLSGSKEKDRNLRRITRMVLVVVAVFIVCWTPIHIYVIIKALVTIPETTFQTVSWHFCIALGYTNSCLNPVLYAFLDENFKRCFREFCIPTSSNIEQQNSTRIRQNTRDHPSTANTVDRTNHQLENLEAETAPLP

For the compound `O=C(O)/C(=C/c1ccccc1)CN1CCN(c2cccc(Cl)c2Cl)CC1`, the inhibition entry (in [1]; in data set [2]; at Mu-type opioid receptor [3]; in [5]; on Mu-type opioid receptor [11]) was “inactive” each time. The result (in the data set with Mus musculus [4]; in [6]) was inactive. Besides, the Activity entry on D(2) dopamine receptor [7] is “Not Active”; with Mus musculus [10], “Dose-dependent effect”. Besides, on D(2) dopamine receptor [8], the “inhibition (INH)” value is reported as “Not Active”. The results for the IC50 in data set [9] (read-out: IC50) and in data set [9] (read-out: pIC50 (converted)) were 800 nM and 716 to 813 nM, respectively.
